Tests used:
Histone deacetylase = assay: Inhibition of human HDAC in HeLa cell nuclear extracts using KI-104 Fluor de Lys as substrate by fluorescence assay; format: protein assay
In short: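 HDAC activity from partially purified HeLa nuclear extracts, using a fluorogenic acetylated histone peptide (Fluor de Lys) as substrate. Replicates n ≥ 2, mean values reported.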

HCT-116 = assay: Antiproliferative activity against human HCT116 cells after 72 hrs by CellTiter-Glo luminescent cell viability assay; format: functional, cell-based; settings: HCT-116, 72 h
In short: (§1)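 Cells in exponential growth exposed to a range of inhibitor concentrations for 72 h. CellTiter-Glo reagent added, mixed 2 min to lyse cells, luminescence read 10 min later. IC50 derived from the concentration–response. Replicates n ≥ 2, mean shown.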

A549 = assay: Antiproliferative activity against human A549 cells after 72 hrs by CellTiter-Glo luminescent cell viability assay; format: functional, cell-based; settings: A549, 72 h; in short: as §1
K562 = assay: Antiproliferative activity against human K562 cells after 72 hrs by CellTiter-Glo luminescent cell viability assay; format: functional, cell-based; settings: K562, 72 h; in short: as §1
[1] = Oral bioavailability in mouse; format: ADME, organism-based; settings: in vivo
[2] = Clearance in mouse; format: ADME, organism-based; settings: in vivo

| SMILES | IC50 (Histone deacetylase) [µM] | IC50 (HCT-116) [µM] | IC50 (A549) [µM] | IC50 (K562) [µM] | bioavailability [1] [%] | clearance [2] [mL/min/kg] |
| --- | --- | --- | --- | --- | --- | --- |
| CN1CCC2(CC1)CC(=O)c1ccc(/C=C/C(=O)NO)cc1O2 | 5.84 | 5.72 | 3.76 | 4.5 | – | – |
| CCOC(=O)N1CCC2(CC1)Oc1ccc(/C=C/C(=O)NO)cc1C2=O | 2.99 | 11.8 | 20.2 | 2.61 | – | – |
| O=C(/C=C/c1cccc(S(=O)(=O)Nc2ccccc2)c1)NO [BELINOSTAT] | – | – | – | – | < 10 | 193 |
| CC(=O)NC1CC2(CCN(Cc3ccccc3)CC2)Oc2ccc(/C=C/C(=O)NO)cc21 (stereo not given) | 5.15 | 32.8 | > 50 | > 50 | – | – |
| O=C(CCCCCCC(=O)Nc1ccccc1)NO [VORINOSTAT] | – | – | – | – | < 10 | – |
| O=C(NO)c1ccc2c(c1)C(=O)CC1(CCN(Cc3ccccc3)CC1)O2 | 24 | 15 | 22 | 16 | – | – |
| O=C(NO)c1ccc2c(c1)C(=O)CC1(CCN(C(=O)c3ccccc3)CC1)O2 | 29 | > 50 | > 50 | > 50 | – | – |
| O=C(/C=C/c1ccc2c(c1)CCC1(CCN(Cc3ccccc3)CC1)O2)NO | 9.02 | 28.2 | ≥ 50 | 38.6 | – | – |
| CC(=O)N1CCC2(CC1)CC(=O)c1ccc(/C=C/C(=O)NO)cc1O2 | 1.04 | 36 | 11.3 | 6.08 | – | – |
| O=C(/C=C/c1ccc2c(c1)OC1(CCN(Cc3ccccc3)CC1)CC2=O)NO | 2.173 | 8.41 | 12.2 | 8.94 | – | – |
| Cc1[nH]c2ccccc2c1CCNCc1ccc(/C=C/C(=O)NO)cc1 [PANOBINOSTAT] | – | – | – | – | < 10 | 305 |
| CC(=O)N1CCC2(CC1)CC(=O)c1cc(C(=O)NO)ccc1O2 | > 50 | > 50 | > 50 | > 50 | – | – |
| O=C(/C=C/c1ccc2c(c1)C(=O)C1(CCN(C(=O)c3ccccc3)CC1)O2)NO | 2.55 | 12.3 | 22.1 | 7.43 | – | – |
| O=C(/C=C/c1ccc2c(c1)OC1(CCNCC1)CC2=O)NO | 1.41 | 35.5 | 24.8 | > 50 | – | – |
| CC(=O)N1CCC2(CC1)CC(=O)c1cc(/C=C/C(=O)NO)ccc1O2 | 0.641 | 5.66 | 26.2 | 9.37 | – | – |
| CN1CCC2(CC1)CC(=O)c1cc(C(=O)NO)ccc1O2 | > 50 | > 50 | > 50 | > 50 | – | – |
| CC(=O)N1CCC2(CC1)Oc1ccc(/C=C/C(=O)NO)cc1C2=O | > 50 | > 50 | > 50 | > 50 | – | – |

Further compounds by falling IC50 (HCT-116), results first:

| IC50 (Histone deacetylase) [µM] | IC50 (HCT-116) [µM] | IC50 (A549) [µM] | IC50 (K562) [µM] | bioavailability [1] [%] | clearance [2] [mL/min/kg] | SMILES |
| --- | --- | --- | --- | --- | --- | --- |
| 0.366 | 4.92 | 8.78 | 3.19 | – | – | O=C(/C=C/c1ccc2c(c1)OC1(CCN(C(=O)c3ccccc3)CC1)CC2=O)NO |
| 1.19 | 3.51 | 4.7 | 3.27 | – | – | O=C(/C=C/c1ccc2c(c1)C=CC1(CCN(Cc3ccccc3)CC1)O2)NO |
| 0.932 | 3.1 | 5.94 | 4.11 | – | – | O=C(/C=C/c1ccc2c(c1)C(=O)C1(CCN(Cc3ccccc3)CC1)O2)NO |
| 0.408 | 3.03 | 2.78 | 2.19 | – | – | CCOC(=O)N1CCC2(CC1)CC(=O)c1ccc(/C=C/C(=O)NO)cc1O2 |
| 1.21 | 2.33 | 5.25 | 2.95 | – | – | O=C(/C=C/c1ccc2c(c1)C(O)CC1(CCN(Cc3ccccc3)CC1)O2)NO (stereo not given) |
| 0.316 | 2.2 | 5.52 | 1.65 | – | – | O=C(/C=C/c1ccc2c(c1)C(=O)CC1(CCN(C(=O)c3ccccc3)CC1)O2)NO |
| 0.14 | 2.14 | 5.27 | 2.08 | – | – | CCOC(=O)N1CCC2(CC1)CC(=O)c1cc(/C=C/C(=O)NO)ccc1O2 |
| 0.082 | 1.59 | 2.72 | 5.77 | – | – | O=C(/C=C/c1ccc2c(c1)C(=O)CC1(CCNCC1)O2)NO |
| 0.221 | 0.832 | 1.09 | 1.69 | – | – | O=C(/C=C/c1ccc2c(c1)C(=O)C1(CCNCC1)O2)NO |
| 0.538 | 0.337 | 1.07 | 0.397 | – | – | CN1CCC2(CC1)Oc1ccc(/C=C/C(=O)NO)cc1C2=O |
| 0.288 | 0.266 | 1.04 | 0.806 | – | – | CN1CCC2(CC1)CC(=O)c1cc(/C=C/C(=O)NO)ccc1O2 |

Source: ChEMBL document CHEMBL1938288, “Discovery, synthesis, and pharmacological evaluation of spiropiperidine hydroxamic acid based derivatives as structurally novel histone deacetylase (HDAC) inhibitors” (J Med Chem, 2011)
